# According to ChEMBL document CHEMBL2440013, “New quaternary ammonium camphor derivatives and their antiviral activity, genotoxic effects and cytotoxicity” (Bioorg Med Chem, 2013):
# pEC50: −log10 of the molar value. Structures can show the parent of a compound that is named as a salt.
# Key:
# [1] = Cytotoxicity against MDCK cells after 48 hrs by MTT assay; assay type: cell-based, Canis lupus familiaris; details: dog, read-out: CTD50
# Outline: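 MDCK cells were grown in MEM at 37 °C, 5% CO2 to a confluent monolayer. They were then exposed for 48 h to twofold dilutions (1000–4 µg/ml in MEM), washed twice with saline, and given MTT ([…] in saline) for 1 h. Formazan was dissolved in DMSO and OD read at 535 nm. Triplicates were run. CTD50 is the concentration halving OD versus control wells.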
# [2] = Antiviral activity against Influenza virus A/California/07/09 (H1N1)pdm09 infected in MDCK cells assessed as inhibition of viral replication incubated for 1 hr prior to viral infection measured after 48 hrs by hemagglutination reaction; assay type: functional, cell-based, Influenza A virus (A/California/07/2009(H1N1))
# Outline: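 MDCK monolayers in MEM were pre-incubated with compound for 1 h at 37 °C before infection, then held 48 h at 37 °C in 5% CO2. Virus yield was read by haemagglutination: equal volumes of supernatant and 1% chicken erythrocytes, 60 min at room temperature. Triplicates were run. EC50 was the concentration that halved virus production (0.3 log10 EID50 titre drop).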
# [3] = Selectivity index, ratio of CTD50 for MDCK cells to EC50 for Influenza A virus California/07/09(H1N1) pdm09 infected in MDCK cells; assay type: toxicity, cell-based; details: dog, read-out: Selectivity Index
# Outline: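 CTD50 came from MDCK cells given twofold dilutions (1000–4 µg/ml) in MEM for 48 h at 37 °C, 5% CO2. CTD50 was the concentration halving OD versus control. SI is CTD50 divided by EC50 from the haemagglutination-based antiviral assay.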
# U-937 = assay: Cytotoxicity against human U937 cells after 72 hrs by MTT assay; assay type: functional
# Outline: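 Cells were grown in RPMI-1640 with 10% embryonic calf serum, 2 mmol/L L-glutamine, gentamicin and lincomycin. Compounds in DMSO were added, then 72 h at 37 °C, 5% CO2. Three wells per concentration, with untreated cells as control. 1% MTT for 4 h, DMSO for 15 min, OD 570 nm. CTD50 is the concentration killing 50% of cells.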
# Escherichia coli [4] = assay: Induction of mutagenicity in Escherichia coli BL21(DE3) expressing pRAC-gfp assessed as modulation of reporter protein GFP synthesis at 150 uM incubated for 1.5 hrs followed by plasmid maturation measured after 1.5 hrs by fluorophotometry relative to control; assay type: toxicity
# [5] = Toxicity in Escherichia coli BL21(DE3) expressing pET36b-gfp assessed as inhibition of IPTG-induced reporter protein GFP synthesis at 150 uM after 1.5 hrs by fluorophotometry relative to control; details: Escherichia coli BL21(DE3) cells expressing pET36b-gfp, read-out: Activity
# Outline: (§1)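 E. coli BL21(DE3) carrying the IPTG-inducible gfp plasmid was grown in LB at 37 °C with shaking to D600 0.4–0.5, then treated with compound for 1.5 h. OD600 and GFP emission 500–600 nm (excitation 491 nm) were read. Control cells were untreated, with 1 mM IPTG (final) added after 1.5 h. Fluorescence decreases of 20% and 50% versus control were counted as toxic and extremely toxic.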
# Escherichia coli [6] = assay: Induction of mutagenicity in Escherichia coli BL21(DE3) expressing pRAC-gfp assessed as modulation of reporter protein GFP synthesis at 2 uM incubated for 1.5 hrs followed by plasmid maturation measured after 1.5 hrs by fluorophotometry; assay type: toxicity
# [7] = Toxicity in Escherichia coli BL21(DE3) expressing pET36b-gfp assessed as inhibition of IPTG-induced reporter protein GFP synthesis at 2 uM after 1.5 hrs by fluorophotometry relative to control; details: Escherichia coli BL21(DE3) cells expressing pET36b-gfp, read-out: Activity; outline: as §1
# Escherichia coli [8] = assay: Induction of mutagenicity in Escherichia coli BL21(DE3) expressing pRAC-gfp assessed as induction of reporter protein GFP synthesis at 10 ug/ml incubated for 1.5 hrs followed by plasmid maturation measured after 1.5 hrs by fluorophotometry; assay type: toxicity
# Outline: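 BL21(DE3) carried pRAC-gfp, with GFP under the Proteus mirabilis recA regulatory region. Cells were grown in LB at 37 °C with shaking to OD600 0.4–0.5, given compound, grown 1.5 h, then held 1.5 h at 4–6 °C for chromophore maturation. OD600 and GFP emission (500–600 nm, excitation 491 nm) were measured. Controls were water (negative) and nalidixic acid […] (positive). Result is % change in GFP versus control.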
Structure (SMILES),CC50 at 48 h [1],"pEC50 ([2]; Influenza A virus, pdm09, MDCK)",selectivity ratio [3],other results
CCN(CC)CC/N=C1\C[C@H]2CC[C@]1(C)C2(C)C,807 µM,5.00,81,–
CC[N+](CC)(CCCCC[N+](CC)(CC)CC/N=C1\C[C@H]2CC[C@]1(C)C2(C)C)CC/N=C1\C[C@H]2CC[C@]1(C)C2(C)C,1280 µM,4.83,87,–
CC[N+](CC)(CCCCCC[N+](CC)(CC)CC/N=C1\C[C@H]2CC[C@]1(C)C2(C)C)CC/N=C1\C[C@H]2CC[C@]1(C)C2(C)C.[Br-].[Br-],1710 µM,4.09,21,CTD50 (U-937): 82.1 µM
CC[N+](CC)(CCCCCCCC[N+](CC)(CC)CC/N=C1\C[C@H]2CC[C@]1(C)C2(C)C)CC/N=C1\C[C@H]2CC[C@]1(C)C2(C)C,552 µM,4.88,42,"Activity (Escherichia coli [4]): 57%; inhibition at 1.5 h, 150 µM [5]: 67%"
CC[N+](CC)(CCCCCCCCC[N+](CC)(CC)CC/N=C1\C[C@H]2CC[C@]1(C)C2(C)C)CC/N=C1\C[C@H]2CC[C@]1(C)C2(C)C,578 µM,5.16,82,"Activity (Escherichia coli [4]): 51%; inhibition at 1.5 h, 150 µM [5]: 65%"
CC[N+](CC)(CCCCCCCCCC[N+](CC)(CC)CC/N=C1\C[C@H]2CC[C@]1(C)C2(C)C)CC/N=C1\C[C@H]2CC[C@]1(C)C2(C)C,285 µM,4.26,5,"Activity (Escherichia coli [4]): 70%; inhibition at 1.5 h, 150 µM [5]: 78%"
CC[N+](CC)(CCCCCCCCCCCC[N+](CC)(CC)CC/N=C1\C[C@H]2CC[C@]1(C)C2(C)C)CC/N=C1\C[C@H]2CC[C@]1(C)C2(C)C,128 µM,4.22,2,"Activity (Escherichia coli [4]): 74%; inhibition at 1.5 h, 150 µM [5]: 89%"
CC[N+](CC)(CC/N=C1\C[C@H]2CC[C@]1(C)C2(C)C)Cc1ccc(C[N+](CC)(CC)CC/N=C2\C[C@H]3CC[C@]2(C)C3(C)C)cc1,1450 µM,4.36,33,–
CC[N+](C)(CC)CC/N=C1\C[C@H]2CC[C@]1(C)C2(C)C,1890 µM,4.39,–,–
CC[N+](CC)(CC)CC/N=C1\C[C@H]2CC[C@]1(C)C2(C)C,1780 µM,3.85,13,–
"CC12CCC(CC1=O)C2(C)C (single isomer, unassigned; (+)) [CAMPHOR]",3290 µM,–,2,"pEC50 ([2]; mdck): 2.78; Activity (Escherichia coli [6]): 5%; inhibition at 1.5 h, 2 µM [7]: 6%"
NC12CC3CC(CC(C3)C1)C2 [AMANTADINE],284 µM,–,4,pEC50 ([2]; mdck): 4.19
CC(N)C1C[C@@H]2CC[C@H]1C2 (stereo partly specified) [DEITIFORIN],1270 µM,–,–,–
CCn1cc(C(=O)O)c(=O)c2ccc(C)nc21 [NALIDIXIC ACID],–,–,–,Activity (Escherichia coli [8]): 500%
CC(N)C12CC3CC(CC(C3)C1)C2 (stereo unspecified) [RIMANTADINE HYDROCHLORIDE],335 µM,4.17,5,–
